Results from article PMC7175782 (Bioconjugate chemistry, 2018).

Test system: TAR RNA
Test: Direct binding of ligands to TAR by ESI-MS under nondenaturing conditions
Design: species or system HIV-1
Conditions: 1 μM TAR, 10 μM ligand (1:10), 150 mM ammonium acetate
In short: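 Nondenaturing ESI-MS of HIV-1 TAR RNA (1 μM) mixed with test compound (10 μM, 1:10 molar ratio) in 150 mM ammonium acetate. Species assigned from monoisotopic masses. Free and bound RNA were quantified from relative abundances, expressed as percentages and compared to assess binding.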

C[C@H](NC(=O)C(N)CCCCN)C(=O)Nc1ccc2c(c1)C(=O)c1ccc(NC(=O)[C@H](C)NC(=O)C(N)CCCCN)cc1C2=O.O=C(O)C(F)(F)F.O=C(O)C(F)(F)F.O=C(O)C(F)(F)F.O=C(O)C(F)(F)F (stereo partly drawn) [D-4h, N,N′-(2S,2′S)-1,1′-(9,10-Dioxo-9,10-dihydro-anthracene-2,6-diyl)bis(azanediyl)-bis(1-oxopropane-2,1-diyl)bis(2,6-diaminohexanamide)-tetra-trifluoroacetate]
binding stoichiometry of TAR complexes (ligand:TAR): up to 4 equiv of ligand

CC(NC(=O)C(N)CCCN)C(=O)Nc1ccc2c(c1)C(=O)c1ccc(NC(=O)C(C)NC(=O)C(N)CCCN)cc1C2=O.O=C(O)C(F)(F)F.O=C(O)C(F)(F)F.O=C(O)C(F)(F)F.O=C(O)C(F)(F)F [D-4g, N,N ′-(1,1′-(9,10-Dioxo-9,10-dihydroanthracene-2,6-diyl)-bis(azanediyl)bis(1-oxo-propane-2,1-diyl))bis(2,5-diaminopentanamide)-tetra-trifluoroacetate]
binding stoichiometry of TAR complexes (ligand:TAR): up to 3 equiv of ligand
